What follows are compounds tested on Human immunodeficiency virus 1 (assay: Ratio of EC50 for HIV-1 M3 harboring protease L10I, K20R, M36I, G48V, I62V, A71V, V82A, I93L mutant to EC50 for wild type HIV-1 3B). Conditions: not given.
Format: functional

Row | Structure (SMILES) | Ratio EC50
1 | CC(C)CN(C[C@@H](O)[C@H](Cc1ccccc1)NC(=O)O[C@H]1CO[C@H]2OC[C@H](Cl)[C@H]21)S(=O)(=O)c1ccc(N)cc1 | 4
2 | CNc1nc2ccc(S(=O)(=O)N(CC(C)C)C[C@@H](O)[C@H](Cc3ccccc3)NC(=O)O[C@H]3CO[C@H]4OC[C@H](NC(=O)OCc5ccccc5)[C@H]43)cc2o1 | 0.3
3 | CNc1nc2ccc(S(=O)(=O)N(CC(C)C)C[C@@H](O)[C@H](Cc3ccccc3)NC(=O)O[C@H]3CO[C@H]4OC[C@H](OC(=O)NCc5ccccc5)[C@H]43)cc2o1 | 0.7
4 | CNc1nc2ccc(S(=O)(=O)N(CC(C)C)C[C@@H](O)[C@H](Cc3ccccc3)NC(=O)O[C@H]3CO[C@H]4OC[C@H](OCC(=O)NCc5ccccc5)[C@H]43)cc2o1 | 0.3

The compounds below were run on Human immunodeficiency virus 1 (assay: Antiviral activity against wild type HIV-1 3B infected in human MT4 cells assessed as inhibition of viral replication after 3 days by GFP reporter gene assay in presence of human serum). Conditions: Human immunodeficiency virus 1, 3B, MT4, 72 h.
Format: functional, organism-based

Row | Structure (SMILES) | EC50 [nM]
5 | CC(C)CN(C[C@@H](O)[C@H](Cc1ccccc1)NC(=O)O[C@H]1CO[C@H]2OC[C@H](Cl)[C@H]21)S(=O)(=O)c1ccc(N)cc1 | 4.6
6 | CNc1nc2ccc(S(=O)(=O)N(CC(C)C)C[C@@H](O)[C@H](Cc3ccccc3)NC(=O)O[C@H]3CO[C@H]4OC[C@H](NC(=O)OCc5ccccc5)[C@H]43)cc2o1 | 16.6
7 | CNc1nc2ccc(S(=O)(=O)N(CC(C)C)C[C@@H](O)[C@H](Cc3ccccc3)NC(=O)O[C@H]3CO[C@H]4OC[C@H](OC(=O)NCc5ccccc5)[C@H]43)cc2o1 | 26.7
8 | CNc1nc2ccc(S(=O)(=O)N(CC(C)C)C[C@@H](O)[C@H](Cc3ccccc3)NC(=O)O[C@H]3CO[C@H]4OC[C@H](OCC(=O)NCc5ccccc5)[C@H]43)cc2o1 | 102

These compounds were tested on Human immunodeficiency virus 1 (assay: Antiviral activity against HIV-1 M1 harboring protease L10I, M46I, I64V, I84V, L90M, I93L mutant infected in human MT4 cells assessed as inhibition of viral replication after 3 days by GFP reporter gene assay). Conditions: Human immunodeficiency virus 1, M1, MT4, 72 h.
Format: functional, organism-based
How it was run: (§1)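 Cell-based replication assay in MT4 cells carrying an LTR-GFP readout (HIV tat drives GFP). Serial compound concentrations were mixed with cells at 150 000 cells/mL and 200 CCID50 of virus, incubated 3 days at 37 °C, 5% CO2. Percent inhibition per concentration gave dose-response curves for EC50/pEC50. Run in quadruplicate. Mock-infected parallel cultures at the same concentrations gave CC50.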

Row | Structure (SMILES) | EC50 [nM]
9 | CC(C)CN(C[C@@H](O)[C@H](Cc1ccccc1)NC(=O)O[C@H]1CO[C@H]2OC[C@H](Cl)[C@H]21)S(=O)(=O)c1ccc(N)cc1 | 2.8
10 | CNc1nc2ccc(S(=O)(=O)N(CC(C)C)C[C@@H](O)[C@H](Cc3ccccc3)NC(=O)O[C@H]3CO[C@H]4OC[C@H](NC(=O)OCc5ccccc5)[C@H]43)cc2o1 | 2.4
11 | CNc1nc2ccc(S(=O)(=O)N(CC(C)C)C[C@@H](O)[C@H](Cc3ccccc3)NC(=O)O[C@H]3CO[C@H]4OC[C@H](OC(=O)NCc5ccccc5)[C@H]43)cc2o1 | 7.2
12 | CNc1nc2ccc(S(=O)(=O)N(CC(C)C)C[C@@H](O)[C@H](Cc3ccccc3)NC(=O)O[C@H]3CO[C@H]4OC[C@H](OCC(=O)NCc5ccccc5)[C@H]43)cc2o1 | 13.4

The compounds below were run on Human immunodeficiency virus 1 (assay: Antiviral activity against wild type HIV-1 3B infected in human MT4 cells assessed as inhibition of viral replication after 3 days by GFP reporter gene assay). Conditions: Human immunodeficiency virus 1, 3B, MT4, 72 h.
Format: functional, organism-based
How it was run: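 MT4 cells (150 000 cells/mL) were infected with wild-type HIV-1/LAI at 200 CCID50 across a compound concentration range. Plates were incubated 3 days at 37 °C and 5% CO2. Replication was read as GFP driven by HIV-tat binding LTR sequences. EC50 was taken from dose-response curves of percent inhibition, in quadruplicate. Mock-infected parallel cultures gave CC50 from reduced GFP.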

Row | Structure (SMILES) | EC50 [nM]
13 | CC(C)CN(C[C@@H](O)[C@H](Cc1ccccc1)NC(=O)O[C@H]1CO[C@H]2OC[C@H](Cl)[C@H]21)S(=O)(=O)c1ccc(N)cc1 | 0.4
14 | CNc1nc2ccc(S(=O)(=O)N(CC(C)C)C[C@@H](O)[C@H](Cc3ccccc3)NC(=O)O[C@H]3CO[C@H]4OC[C@H](NC(=O)OCc5ccccc5)[C@H]43)cc2o1 | 3.8
15 | CNc1nc2ccc(S(=O)(=O)N(CC(C)C)C[C@@H](O)[C@H](Cc3ccccc3)NC(=O)O[C@H]3CO[C@H]4OC[C@H](OC(=O)NCc5ccccc5)[C@H]43)cc2o1 | 5.8
16 | CNc1nc2ccc(S(=O)(=O)N(CC(C)C)C[C@@H](O)[C@H](Cc3ccccc3)NC(=O)O[C@H]3CO[C@H]4OC[C@H](OCC(=O)NCc5ccccc5)[C@H]43)cc2o1 | 25

What follows are compounds tested on Human immunodeficiency virus 1 (assay: Antiviral activity against HIV-1 M2 harboring protease L10I, I13V, M46I, I50V, L63P, L76V mutant infected in human MT4 cells assessed as inhibition of viral replication after 3 days by GFP reporter gene assay). Conditions: Human immunodeficiency virus 1, M2, MT4, 72 h.
Format: functional, organism-based
How it was run: as §1

Row | Structure (SMILES) | EC50 [nM]
17 | CC(C)CN(C[C@@H](O)[C@H](Cc1ccccc1)NC(=O)O[C@H]1CO[C@H]2OC[C@H](Cl)[C@H]21)S(=O)(=O)c1ccc(N)cc1 | 31.6
18 | CNc1nc2ccc(S(=O)(=O)N(CC(C)C)C[C@@H](O)[C@H](Cc3ccccc3)NC(=O)O[C@H]3CO[C@H]4OC[C@H](NC(=O)OCc5ccccc5)[C@H]43)cc2o1 | 7.5
19 | CNc1nc2ccc(S(=O)(=O)N(CC(C)C)C[C@@H](O)[C@H](Cc3ccccc3)NC(=O)O[C@H]3CO[C@H]4OC[C@H](OC(=O)NCc5ccccc5)[C@H]43)cc2o1 | 13.9
20 | CNc1nc2ccc(S(=O)(=O)N(CC(C)C)C[C@@H](O)[C@H](Cc3ccccc3)NC(=O)O[C@H]3CO[C@H]4OC[C@H](OCC(=O)NCc5ccccc5)[C@H]43)cc2o1 | 15.1

What follows are compounds tested on Human immunodeficiency virus 1 (assay: Antiviral activity against HIV-1 M3 harboring protease L10I, K20R, M36I, G48V, I62V, A71V, V82A, I93L mutant infected in human MT4 cells assessed as inhibition of viral replication after 3 days by GFP reporter gene assay). Conditions: Human immunodeficiency virus 1, M3, MT4, 72 h.
Format: functional, organism-based
How it was run: as §1

Row | Structure (SMILES) | EC50 [nM]
21 | CC(C)CN(C[C@@H](O)[C@H](Cc1ccccc1)NC(=O)O[C@H]1CO[C@H]2OC[C@H](Cl)[C@H]21)S(=O)(=O)c1ccc(N)cc1 | 1.5
22 | CNc1nc2ccc(S(=O)(=O)N(CC(C)C)C[C@@H](O)[C@H](Cc3ccccc3)NC(=O)O[C@H]3CO[C@H]4OC[C@H](NC(=O)OCc5ccccc5)[C@H]43)cc2o1 | 1
23 | CNc1nc2ccc(S(=O)(=O)N(CC(C)C)C[C@@H](O)[C@H](Cc3ccccc3)NC(=O)O[C@H]3CO[C@H]4OC[C@H](OC(=O)NCc5ccccc5)[C@H]43)cc2o1 | 4
24 | CNc1nc2ccc(S(=O)(=O)N(CC(C)C)C[C@@H](O)[C@H](Cc3ccccc3)NC(=O)O[C@H]3CO[C@H]4OC[C@H](OCC(=O)NCc5ccccc5)[C@H]43)cc2o1 | 6.4

Each compound was assayed on Human immunodeficiency virus 1 (assay: Ratio of EC50 for HIV-1 M2 harboring protease L10I, I13V, M46I, I50V, L63P, L76V mutant to EC50 for wild type HIV-1 3B). Conditions: not given.
Format: functional

Row | Structure (SMILES) | Ratio EC50
25 | CC(C)CN(C[C@@H](O)[C@H](Cc1ccccc1)NC(=O)O[C@H]1CO[C@H]2OC[C@H](Cl)[C@H]21)S(=O)(=O)c1ccc(N)cc1 | 85
26 | CNc1nc2ccc(S(=O)(=O)N(CC(C)C)C[C@@H](O)[C@H](Cc3ccccc3)NC(=O)O[C@H]3CO[C@H]4OC[C@H](NC(=O)OCc5ccccc5)[C@H]43)cc2o1 | 2
27 | CNc1nc2ccc(S(=O)(=O)N(CC(C)C)C[C@@H](O)[C@H](Cc3ccccc3)NC(=O)O[C@H]3CO[C@H]4OC[C@H](OC(=O)NCc5ccccc5)[C@H]43)cc2o1 | 2.4
28 | CNc1nc2ccc(S(=O)(=O)N(CC(C)C)C[C@@H](O)[C@H](Cc3ccccc3)NC(=O)O[C@H]3CO[C@H]4OC[C@H](OCC(=O)NCc5ccccc5)[C@H]43)cc2o1 | 0.6

The compounds below were run on Human immunodeficiency virus 1 (assay: Ratio of EC50 for HIV-1 M1 harboring protease L10I, M46I, I64V, I84V, L90M, I93L mutant to EC50 for wild type HIV-1 3B). Conditions: not given.
Format: functional

Row | Structure (SMILES) | Ratio EC50
29 | CC(C)CN(C[C@@H](O)[C@H](Cc1ccccc1)NC(=O)O[C@H]1CO[C@H]2OC[C@H](Cl)[C@H]21)S(=O)(=O)c1ccc(N)cc1 | 7.5
30 | CNc1nc2ccc(S(=O)(=O)N(CC(C)C)C[C@@H](O)[C@H](Cc3ccccc3)NC(=O)O[C@H]3CO[C@H]4OC[C@H](NC(=O)OCc5ccccc5)[C@H]43)cc2o1 | 0.6
31 | CNc1nc2ccc(S(=O)(=O)N(CC(C)C)C[C@@H](O)[C@H](Cc3ccccc3)NC(=O)O[C@H]3CO[C@H]4OC[C@H](OC(=O)NCc5ccccc5)[C@H]43)cc2o1 | 1.2
32 | CNc1nc2ccc(S(=O)(=O)N(CC(C)C)C[C@@H](O)[C@H](Cc3ccccc3)NC(=O)O[C@H]3CO[C@H]4OC[C@H](OCC(=O)NCc5ccccc5)[C@H]43)cc2o1 | 0.5
